Results as given in ChEMBL document CHEMBL1153349, “3-Hydroxy-4-oxo-4H-pyrido[1,2-a]pyrimidine-2-carboxylates--a new class of HIV-1 integrase inhibitors” (Bioorg Med Chem Lett, 2009).

Key:
[1] = molecular target: Human immunodeficiency virus type 1 integrase (Human immunodeficiency virus 1, UniProt Q7ZJM1); assay: Inhibition of HIV1 recombinant integrase strand transfer activity
[2] = tested on: Human immunodeficiency virus 1; assay: Antiviral activity against HIV1 3B infected in human MT4 cells after 3 days by ELISA in presence of 10% fetal bovine serum; format: functional; details: Human immunodeficiency virus 1, 3B, MT4, 72 h; read-out: CIC95
Procedure, shortened: (§1)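 HIV-1 infection spread was measured in cell culture (spread assay) under low-serum (10% fetal bovine serum) or high-serum (50% normal human serum) conditions.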

[3] = tested on: Human immunodeficiency virus 1; assay: Antiviral activity against HIV1 3B infected in human MT4 cells after 3 days by ELISA in presence of 50% normal human serum; format: functional; details: Human immunodeficiency virus 1, 3B, MT4, 72 h; read-out: CIC95; procedure, shortened: as §1
MT4 = assay: Cytotoxicity against human MT4 cells assessed as morphological changes up to 50 uM after 4 days; format: cell-based; details: mt4, 96 h
[4] = Half life in rat plasma at 3 mg/kg, iv and po; format: ADME, organism-based; design: dose 3 mg/kg, route oral
Procedure, shortened: (§2)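 Rats were dosed at 3 mg/kg both intravenously and orally, and the plasma PK profile was obtained. Parameters were AUC, plasma half-life and oral bioavailability (F%). Plasma clearance was taken from the IV dose.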

[5] = Oral bioavailability in rat at 3 mg/kg; format: ADME, organism-based; details: in vivo; procedure, shortened: as §2
Rattus norvegicus = assay: AUC in rat plasma at 3 mg/kg, iv and po; format: ADME, organism-based; design: dose 3 mg/kg, route oral; details: in vivo; procedure, shortened: as §2
[6] = Plasma clearance in rat at 3 mg/kg, iv; format: ADME, organism-based; design: dose 3 mg/kg, route intravenous; procedure, shortened: as §2

Human immunodeficiency virus type 1 integrase, sequence (Q7ZJM1 whole entry): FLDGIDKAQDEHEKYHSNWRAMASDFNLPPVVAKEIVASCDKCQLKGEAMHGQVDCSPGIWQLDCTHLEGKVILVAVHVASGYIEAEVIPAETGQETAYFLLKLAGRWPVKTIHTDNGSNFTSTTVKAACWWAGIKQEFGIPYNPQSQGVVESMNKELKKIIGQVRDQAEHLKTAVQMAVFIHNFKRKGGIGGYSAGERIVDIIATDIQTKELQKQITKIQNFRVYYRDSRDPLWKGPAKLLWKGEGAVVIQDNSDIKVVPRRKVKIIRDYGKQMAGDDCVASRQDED

Row | IC50 [1] | half-life [4] | bioavailability [5] | AUC (Rattus norvegicus) | clearance [6] | Structure (SMILES) | IC95 [2] | IC95 [3] | Activity (MT4)
1 | 18 nM |  |  |  |  | O=C(Nc1cccn2c(=O)c(O)c(C(=O)NCc3ccc(F)cc3)nc12)c1ccccc1 |  |  | 
2 | 18 nM |  |  |  |  | CCN(C(=O)c1ccno1)c1cccn2c(=O)c(O)c(C(=O)NCc3ccc(F)cc3)nc12 | 500 nM | > 1000 nM | Non-toxic
3 | 36 nM | 4.5 h | 40% | 2.9 µM·h | 24 mL/min/kg | CCN(C(=O)C(=O)N(C)C)c1cccn2c(=O)c(O)c(C(=O)NCc3ccc(F)cc3)nc12 | 62 nM | 250 nM | Non-toxic
4 | 130 nM |  |  |  |  | CNc1cccn2c(=O)c(O)c(C(=O)NCc3ccc(F)cc3)nc12 |  |  | 
5 | 21 nM |  |  |  |  | CC(C)N(C(=O)C(=O)N(C)C)c1cccn2c(=O)c(O)c(C(=O)NCc3ccc(F)cc3)nc12 | 62 nM | > 1000 nM | Non-toxic
6 | 50 nM |  |  |  |  | CCN(C(=O)c1nnc(C)o1)c1cccn2c(=O)c(O)c(C(=O)NCc3ccc(F)cc3)nc12 | 500 nM | > 1000 nM | Non-toxic
7 | 23 nM |  |  |  |  | CCN(C(=O)CN1CCOCC1)c1cccn2c(=O)c(O)c(C(=O)NCc3ccc(F)cc3)nc12 | > 1000 nM | > 1000 nM | Non-toxic
8 | 19 nM |  |  |  |  | CCN(CC)C(=O)C(=O)N(CC)c1cccn2c(=O)c(O)c(C(=O)NCc3ccc(F)cc3)nc12 | 62 nM | 125 nM | Non-toxic
9 | 21 nM |  |  |  |  | CCN(C(=O)c1ccccn1)c1cccn2c(=O)c(O)c(C(=O)NCc3ccc(F)cc3)nc12 | 250 nM | 1000 nM | Non-toxic
10 | 25 nM |  |  |  |  | CCN(C(=O)C(=O)N1CCOCC1)c1cccn2c(=O)c(O)c(C(=O)NCc3ccc(F)cc3)nc12 | 31 nM | 250 nM | Non-toxic
11 | 70 nM |  |  |  |  | CN(C)c1cccn2c(=O)c(O)c(C(=O)NCc3ccc(F)cc3)nc12 |  |  | 
12 | 21 nM |  |  |  |  | CCN(C(=O)C(=O)N1CCN(C)CC1)c1cccn2c(=O)c(O)c(C(=O)NCc3ccc(F)cc3)nc12 | 125 nM | 500 nM | Non-toxic
13 | 24 nM |  |  |  |  | O=C(NCc1cccn2c(=O)c(O)c(C(=O)NCc3ccc(F)cc3)nc12)c1ccccc1 |  |  | 
14 | 185 nM |  |  |  |  | CC(=O)N1CCN(Cc2cccn3c(=O)c(O)c(C(=O)NCc4ccc(F)cc4)nc23)CC1 |  |  | 
15 | 22 nM |  |  |  |  | O=C(NCc1ccc(F)cc1)c1nc2ccccn2c(=O)c1O |  |  | 
16 | 50 nM |  |  |  |  | CCN(C(=O)c1ccncc1)c1cccn2c(=O)c(O)c(C(=O)NCc3ccc(F)cc3)nc12 | > 1000 nM | > 1000 nM | Non-toxic
17 | 21 nM |  |  |  |  | CCN(C(=O)C(=O)N1CCCC1)c1cccn2c(=O)c(O)c(C(=O)NCc3ccc(F)cc3)nc12 | 31 nM | 1000 nM | Non-toxic
18 | 170 nM |  |  |  |  | O=C(NCc1ccc(F)cc1)c1nc2c(CN3CCOCC3)cccn2c(=O)c1O |  |  | 
19 | 36 nM |  |  |  |  | CCNc1cccn2c(=O)c(O)c(C(=O)NCc3ccc(F)cc3)nc12 | 1250 nM | > 1000 nM | Non-toxic
20 | 185 nM |  |  |  |  | CCN(C(=O)CN(C)C)c1cccn2c(=O)c(O)c(C(=O)NCc3ccc(F)cc3)nc12 | > 1000 nM | > 1000 nM | Non-toxic
21 | 9 nM |  |  |  |  | Cc1cccn2c(=O)c(O)c(C(=O)NCc3ccc(F)cc3)nc12 |  |  | 
22 | 18 nM |  |  |  |  | CCCN(C(=O)C(=O)N(C)C)c1cccn2c(=O)c(O)c(C(=O)NCc3ccc(F)cc3)nc12 | 31 nM | 500 nM | Non-toxic
23 | 26 nM |  |  |  |  | CN(C)C(=O)C(=O)N(C)c1cccn2c(=O)c(O)c(C(=O)NCc3ccc(F)cc3)nc12 | 125 nM | 500 nM | Non-toxic
24 | 21 nM |  |  |  |  | CCN(C(=O)c1cscn1)c1cccn2c(=O)c(O)c(C(=O)NCc3ccc(F)cc3)nc12 | 250 nM | > 1000 nM | Non-toxic
